Measured values: article PMC11406440 (Food and chemical toxicology : an international journal …, 2024)
Where “and” joins values, the source holds several entries; their conditions need not be identical. Identical values can stand only once. Entries after “also recorded” stand apart in the source; their conditions may differ. Like-named read-outs stand apart in the source and are kept apart here.

What was measured:
[1] = PFHxS concentration in serum and urine after dermal exposure; assay type: in vivo, B6C3F1 mice; conditions: 28 days; for Urine PFHxS concentration: 5 pooled samples; for PFHxS serum concentration: 24 h after last exposure
Method in brief: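 Mice received 25 μl/ear of acetone or 1.25, 2.5, 5% w/v test compound on both ears daily for 28 days. About 24 h after the last exposure, serum was taken by cardiac puncture (5 mice/group) and urine was pooled per group. Analysis was solid-phase extraction with LC/MS/MS (BEH C18, EPA method 537), linear isomer only. Serum was compared with vehicle by one-way ANOVA.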

B6C3F1 mice [2] = assay: Organ and body weights after 28-day dermal exposure; assay type: in vivo; conditions: 28 days
Method in brief: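 Female B6C3F1 mice (5/group) were treated topically on both ears (25 μl/ear) with acetone or 1.25, 2.5, 5% w/v test compound once daily for 28 days. They were weighed at necropsy about 24 h after the last dose. Liver, spleen, kidneys and thymus were cleaned of connective tissue and weighed. Organ weights were reported relative to body weight and uncorrected; dose trend was tested.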

B6C3F1 mice [3] = assay: Histopathology; assay type: in vivo; conditions: for Liver: bile, increased, hepatocyte, minimal (incidence) / Liver: hypertrophy, hepatocyte, marked (incidence) / Liver: infiltrate, mononuclear cell, mild (incidence) / Liver: infiltrate, mononuclear cell, minimal (incidence) / Liver: necrosis, mild (incidence) / Liver: necrosis, minimal (incidence) / Liver: pigment macrophage, minimal (incidence) / Spleen: decreased cellularity, lymphocyte, mild (incidence): mice affected of 5
Method in brief: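 Female B6C3F1 mice (5/group) received 25 μl/ear of acetone vehicle or 1.25–5% w/v test compound daily on both ears for 28 days, with necropsy about 24 h later. Liver, half spleen, half ear pinna and right kidney were fixed in 10% formalin, paraffin-embedded, cut at 5 μm and H&E-stained. A veterinary pathologist scored them per STP guideline, grades 1 (minimal) to 5 (severe).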

liver = assay: Liver gene expression; assay type: in vivo, B6C3F1 mice
Method in brief: (§1)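 Mice were dosed daily on both ears (25 μl/ear; acetone vehicle or 1.25, 2.5, 5% w/v) for 28 days. Half an ear pinna or the caudate liver lobe was homogenized in Buffer RLT, and total RNA was column-isolated with DNase treatment. TaqMan qPCR gave relative fold change (2−ΔΔCT) versus vehicle controls, normalized to β-actin. Liver used 4–5 mice/group, one-way ANOVA/Dunnett or Kruskal-Wallis/Dunn.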

ear = assay: Skin; assay type: in vivo, B6C3F1 mice; conditions: 28 days
Method in brief: as §1

dLN cells = assay: Draining lymph node; assay type: in vivo, B6C3F1 mice; conditions: 28 days
Method in brief: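 Female B6C3F1 mice (5/group) received 25 μl/ear of acetone vehicle or 1.25, 2.5 or 5% w/v test compound on the dorsal surface of each ear, once daily for 28 days. They were euthanized about 24 h later. Single-cell suspensions were made from both auricular dLNs, half a spleen or one ear pinna. Cells were Fc-blocked (anti-CD16/32), stained with surface antibody cocktails and acquired on an LSR II, with FMO gating controls.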

[4] = 28 days of 20 mg/kg/d oral gavage, female mice; ref Narizzano et al., 2021; cited from earlier work
[5] = female rats, 14-days of 10 mg/kg/day oral exposure; ref Butenhoff et al., 2009; cited from earlier work
[6] = 14-days of 3 mg/kg/day oral exposure; ref Chang et al., 2018; cited from earlier work
mice = conditions: 7 days of 10 mg/kg oral exposure; ref Das et al., 2017; cited from earlier work
Deer mice = conditions: oral gavage for 28-days, 7 and 14 mg/kg/d; ref Narizzano et al., 2023; cited from earlier work
[7] = PFHxS exposure, 28 days (discussion, approximate)
[8] = all three concentrations of PFHxS, 28 days

## O=S(=O)(O)C(F)(F)C(F)(F)C(F)(F)C(F)(F)C(F)(F)C(F)(F)F [PFHxS, Perfluorohexane sulfonic acid]
[1]; 1.25% PFHxS dermal
  Urine PFHxS concentration: 43 µg/mL
  PFHxS serum concentration: 440 µg/mL
[1]; 2.5% PFHxS dermal
  Urine PFHxS concentration: 120 µg/mL
  PFHxS serum concentration: 608 µg/mL
[1]; 5% PFHxS dermal
  Urine PFHxS concentration: 130 µg/mL
  PFHxS serum concentration: 656 µg/mL
B6C3F1 mice [2]; 1.25% PFHxS dermal
  Liver weight (% of body weight) increase vs. vehicle-treated mice: 162%
  Spleen weight (% of body) decrease: 25%
B6C3F1 mice [2]; 1.25, 2.5, 5% PFHxS dermal
  Mass of kidneys not corrected for body weight: significant decreases
  Mass of liver not corrected for body weight: significant increases
  Mass of spleen not corrected for body weight: significant decreases
  Mass of thymus not corrected for body weight: significant decreases
B6C3F1 mice [2]; 1.25-5% PFHxS dermal
  Kidney weight (as % of body weight): No change
B6C3F1 mice [2]; 2.5% PFHxS dermal
  Liver weight (% of body weight) increase vs. vehicle-treated mice: 172%
  Spleen weight (% of body) decrease: 37%
  Thymus weight (% of body) decrease: 44%
B6C3F1 mice [2]; 5% PFHxS dermal
  Body weight decrease: 14%
  Liver weight (% of body weight) increase vs. vehicle-treated mice: 205%
  Spleen weight (% of body) decrease: 38%
  Thymus weight (% of body) decrease: 47%
B6C3F1 mice [3]; 1.25% PFHxS, 28 days
  Liver: bile, increased, hepatocyte, minimal (incidence): 5/5 and 5
  Liver: hypertrophy, hepatocyte, marked (incidence): 5
  Liver: infiltrate, mononuclear cell, mild (incidence): 1/5 and 1
  Liver: infiltrate, mononuclear cell, minimal (incidence): 2/5 and 2
  Liver: necrosis, mild (incidence): 2/5 and 2
  Liver: necrosis, minimal (incidence): 3/5 and 3
  Liver: pigment macrophage, minimal (incidence): 4/5 and 4
  Spleen: decreased cellularity, lymphocyte, mild (incidence): 2/5 and 2
B6C3F1 mice [3]; 2.5% PFHxS, 28 days
  Liver: bile, increased, hepatocyte, minimal (incidence): 5/5 and 5
  Liver: hypertrophy, hepatocyte, marked (incidence): 5
  Liver: infiltrate, mononuclear cell, mild (incidence): 0
  Liver: infiltrate, mononuclear cell, minimal (incidence): 2/5 and 2
  Liver: necrosis, mild (incidence): 1/5 and 1
  Liver: necrosis, minimal (incidence): 4/5 and 4
  Liver: pigment macrophage, minimal (incidence): 5/5 and 5
  Spleen: decreased cellularity, lymphocyte, mild (incidence): 4/5 and 4
B6C3F1 mice [3]; 5% PFHxS, 28 days
  Liver: bile, increased, hepatocyte, minimal (incidence): 5/5 and 5
  Liver: hypertrophy, hepatocyte, marked (incidence): 5
  Liver: infiltrate, mononuclear cell, mild (incidence): 0
  Liver: infiltrate, mononuclear cell, minimal (incidence): 1/5 and 1
  Liver: necrosis, mild (incidence): 1/5 and 1
  Liver: necrosis, minimal (incidence): 4/5 and 4
  Liver: pigment macrophage, minimal (incidence): 4/5 and 4
  Spleen: decreased cellularity, lymphocyte, mild (incidence): 5/5 and 5
B6C3F1 mice [3]; PFHxS dermal exposure
  Skin irritation at the site of application: no skin irritation
B6C3F1 mice [3]; PFHxS dermal, 28 days
  Skin histopathology at the dosing site: No microscopic abnormalities; also recorded: no histopathological changes
liver; 1.25% PFHxS, 28 days
  Liver Cyp7a1 gene expression: Decreases
liver; 1.25% and 2.5% PFHxS, 28 days
  Liver Pparδ gene expression: decrease
liver; 1.25% and 5% PFHxS, 28 days
  Liver Pparγ gene expression: increase
liver; 1.25-5% PFHxS, 28 days
  Liver Pparα gene expression: No change
liver; 2.5% PFHxS, 28 days
  Liver Apoa1 gene expression: Decreases
  Liver Serpine1 gene expression, fold increase: 52 fold
liver; 5% PFHxS, 28 days
  Liver Acox1 gene expression, fold increase: 6.7 fold
  Liver Avpr1a gene expression: Decreases
  Liver Cd36 gene expression, fold increase: 23 fold
  Liver Cpt1b gene expression, fold increase: 33 fold
  Liver Cyp4a10 gene expression, fold increase: 22 fold
  Liver Ehhadh gene expression, fold increase: 61 fold
  Liver Lpl gene expression, fold increase: 30 fold
  Liver Pla2g12a gene expression, fold increase: 16 fold
liver; [7]
  Liver Acox1 gene expression, fold increase: ~ 6 fold
  Liver Ehhadh gene expression, fold increase: ~ 50 fold
liver; [8]
  Liver Cd36 gene expression, fold increase: ~ 25 fold
  Liver Lpl gene expression, fold increase: ~ 25 fold
ear; 1.25% PFHxS
  Skin Serpine1 gene expression, fold increase: 3 fold
ear; 1.25-5% PFHxS
  Skin Il-1β gene expression: no significant changes
  Skin Pparα gene expression: no change
  Skin barrier gene Flg2 expression: No changes
  Skin barrier gene Itgbl1 expression: No changes
  Skin barrier gene Krt10 expression: No changes
  Skin barrier gene Krt14 expression: No changes
ear; 2.5% PFHxS
  Skin Serpine1 gene expression, fold increase: 4 fold
ear; 2.5%, 5% PFHxS
  Skin barrier gene Lor expression: Increases
ear; 5% PFHxS
  Skin Cxcl1 gene expression, fold increase: 5 fold
  Skin Il-6 gene expression, fold increase: 2 fold
  Skin Pparγ gene expression: decrease
  Skin Pparδ gene expression: increase
  Skin S100a8 gene expression, fold increase: 9 fold
  Skin Serpine1 gene expression, fold increase: 4 fold
  Skin Tslp gene expression, fold increase: 33 fold
  Skin barrier gene Flg expression: Increases
dLN cells; 1.25%, 2.5%, and 5% PFHxS
  dLN CD4+ T cell number: significant decrease
dLN cells; 2.5%, 5% PFHxS
  dLN CD8+ T cell frequency: increase
  dLN eosinophil frequency and number: increase
dLN cells; 5% PFHxS
  dLN mean fluorescence intensity of CD86 on B cells: increase
  dLN mean fluorescence intensity of MHCII on B cells: increase
  dLN total DC number: increase
[4]
  Serum level: 35000 ng/mL
[5]
  Serum concentration: 42000 ng/mL
[6]
  Serum concentration: 180000 ng/mL
mice
  Increase in liver weight: ~ 60%
Deer mice
  PFC formation: reduction
